The source of these data is ChEMBL document CHEMBL1156160, “The introduction of P4 substituted 1-methylcyclohexyl groups into Boceprevir: a change in direction in the search for a second generation HCV NS3 protease inhibitor” (Bioorg Med Chem Lett, 2010).

The EC90 is the concentration needed for an effect of 90%. In general, Ki refers to the dissociation constant of the complex between target and ligand, obtained from inhibition or displacement.

Experiment [1] can be described thus: Selectivity for HCV NS3 protease over human neutrophil elastase. In a few lines:
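Ratio of inhibitory activity against human neutrophil elastase to that against HCV protease (HNE/HCV), taken as selectivity. HCV activity was from a continuous protease assay using NS4A-tethered single-chain NS3 serine protease, giving Ki* as the equilibrium constant for reversible covalent binding of the electrophilic ketone to the active-site serine. Compounds were tested as P1-epimer diastereomer mixtures.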

Experiment [2] concerns Hepatitis C virus. As to the kind of experiment: Antiviral activity against HCV in human hepatoma cells assessed as inhibition of RNA replication by replicon assay. The class given is functional, Hepacivirus hominis. (In general: Replicon systems follow genome replication, usually without infectious particles.)
Experiment [3] in a line: Inhibition of HCV NS4A tagged recombinant single chain NS3 protease after 15 mins. Set-up: species or system Hepacivirus hominis.

As for `CC(C)(C)[C@H](NC(=O)NC1(Cc2ccccc2)CCCCC1)C(=O)N1C[C@H]2[C@@H]([C@H]1C(=O)NC(CC1CC1)C(=O)C(N)=O)C2(C)C` (stereo partly drawn), the Ratio in experiment [1] amounted to 395. In addition, in experiment [2], the EC90 was found to be 85 nM. The Ki in experiment [3] was found to be 12 nM.
Taken in the same sequence, the figures for `CC(C)(C)[C@H](NC(=O)NC1(Cc2cccnc2)CCCCC1)C(=O)N1C[C@H]2[C@@H]([C@H]1C(=O)NC(CC1CC1)C(=O)C(N)=O)C2(C)C` (stereo partly drawn) were 200, 400 nM and 25 nM.
`CCS(=O)(=O)CC1(NC(=O)N[C@H](C(=O)N2C[C@H]3[C@@H]([C@H]2C(=O)NC(CC2CC2)C(=O)C(N)=O)C3(C)C)C(C)(C)C)CCCCC1` (stereo partly drawn): the Ratio in experiment [1] was 290. Besides, in experiment [2], the EC90 turned out to be 400 nM. For the same molecule, the inhibitory constant (Ki) in experiment [3] was found to be 11 nM.
As for `CC1(NC(=O)N[C@H](C(=O)N2C[C@H]3[C@@H]([C@H]2C(=O)NC(CC2CCC2)C(=O)C(N)=O)C3(C)C)C(C)(C)C)CCCCC1` (stereo partly drawn), the Ratio in experiment [1] stood at 4100. Also, the EC90 in experiment [2] came to 200 nM. Moreover, in experiment [3], the Ki came out at 8 nM.
As for `CCS(=O)(=O)CC1(NC(=O)N[C@H](C(=O)N2C[C@H]3[C@@H]([C@H]2C(=O)NC(CC2CCC2)C(=O)C(N)=O)C3(C)C)C(C)(C)C)CCCCC1` (stereo partly drawn), the Ratio in experiment [1] worked out at 1200. For the same molecule, the EC90 in experiment [2] came out at 90 nM. In addition, the Ki in experiment [3] worked out at 5 nM.
For the molecule `CC(C)(C)[C@H](NC(=O)NC1(CS(=O)(=O)c2cccc(O)c2)CCCCC1)C(=O)N1C[C@H]2[C@@H]([C@H]1C(=O)NC(CC1CC1)C(=O)C(N)=O)C2(C)C` (stereo partly drawn), the Ratio in experiment [1] amounted to 200. The EC90 in experiment [2] worked out at 1000 nM. Moreover, the Ki in experiment [3] was determined as 6 nM.
Regarding `CCCC(NC(=O)[C@@H]1[C@@H]2[C@H](CN1C(=O)[C@@H](NC(=O)NC(C)(C)C)C1CCCCC1)C2(C)C)C(=O)C(N)=O` (stereo partly drawn), the Ki in experiment [3] was determined as 100 nM.
For `CC(C)(C)[C@H](NC(=O)NC1(Cc2nccs2)CCCCC1)C(=O)N1C[C@H]2[C@@H]([C@H]1C(=O)NC(CC1CC1)C(=O)C(N)=O)C2(C)C` (stereo partly drawn), in experiment [1], the Ratio came out at 620. Moreover, the EC90 in experiment [2] was 200 nM. In experiment [3], the Ki stood at 11 nM.
Taken in the same sequence, the figures for `CC(C)(C)[C@H](NC(=O)NC1(CS(C)(=O)=O)CCCCC1)C(=O)N1C[C@H]2[C@@H]([C@H]1C(=O)NC(CC1CCC1)C(=O)C(N)=O)C2(C)C` (stereo partly drawn) were 2400, 500 nM and 4 nM.
In the same order, the values of `CC(C)(C)[C@H](NC(=O)NC1(Cc2ccc(O)cc2)CCCCC1)C(=O)N1C[C@H]2[C@@H]([C@H]1C(=O)NC(CC1CC1)C(=O)C(N)=O)C2(C)C` (stereo partly drawn) are 260, 400 nM and 30 nM.
On to `CC(C)(C)[C@H](NC(=O)NC1(CN)CCCC1)C(=O)N1C[C@H]2[C@@H]([C@H]1C(=O)NC(CC1CC1)C(=O)C(N)=O)C2(C)C` (stereo partly drawn), for which the Ki in experiment [3] came out at 140 nM.
Turning to `CC(C)(C)[C@H](NC(=O)NC1(Cc2ccncc2)CCCCC1)C(=O)N1C[C@H]2[C@@H]([C@H]1C(=O)NC(CC1CC1)C(=O)C(N)=O)C2(C)C` (stereo partly drawn), in experiment [1], the Ratio is 250. The EC90 in experiment [2] came to 300 nM. Besides, the Ki in experiment [3] came to 39 nM.
Consider `Cc1cc(S(=O)(=O)CC2(NC(=O)N[C@H](C(=O)N3C[C@H]4[C@@H]([C@H]3C(=O)NC(CC3CC3)C(=O)C(N)=O)C4(C)C)C(C)(C)C)CCCCC2)co1` (stereo partly drawn), for which the Ratio in experiment [1] stood at 260. For the same molecule, the EC90 in experiment [2] amounted to 400 nM. Further, the Ki in experiment [3] was 10 nM.
In the case of `CC(C)(C)[C@H](NC(=O)NC1(CS(=O)(=O)C(C)(C)C)CCCCC1)C(=O)N1C[C@H]2[C@@H]([C@H]1C(=O)NC(CC1CCC1)C(=O)C(N)=O)C2(C)C` (stereo partly drawn), the EC90 in experiment [2] was 80 nM. Further, the Ki in experiment [3] turned out to be 3 nM.
Consider `CC(C)(C)[C@H](NC(=O)NC1(C(=O)c2ccccc2)CCCCC1)C(=O)N1C[C@H]2[C@@H]([C@H]1C(=O)NC(CC1CC1)C(=O)C(N)=O)C2(C)C` (stereo partly drawn), for which the Ratio in experiment [1] was 230. In experiment [2], the EC90 is 2000 nM. Besides, the inhibition constant Ki in experiment [3] was determined as 100 nM.
`CC(C)(C)[C@H](NC(=O)NC1(c2ccccc2)CCCCC1)C(=O)N1C[C@H]2[C@@H]([C@H]1C(=O)NC(CC1CC1)C(=O)C(N)=O)C2(C)C` (stereo partly drawn): the Ratio in experiment [1] amounted to 320. Besides, the EC90 in experiment [2] was 400 nM. For the same molecule, in experiment [3], the inhibition constant (Ki) is 47 nM.
Take `CC(C)(C)[C@H](NC(=O)NC1(CS(C)(=O)=O)CCCCC1)C(=O)N1C[C@H]2[C@@H]([C@H]1C(=O)NC(CC1CC1)C(=O)C(N)=O)C2(C)C` (stereo partly drawn): the Ratio in experiment [1] was 460. Moreover, the EC90 in experiment [2] was 300 nM. Further, in experiment [3], the Ki is 2 nM.
Consider `CC1(NC(=O)N[C@H](C(=O)N2C[C@H]3[C@@H]([C@H]2C(=O)NC(CC2CC2)C(=O)C(N)=O)C3(C)C)C(C)(C)C)CCC1` (stereo partly drawn), for which the Ratio in experiment [1] amounted to 110. In addition, the EC90 in experiment [2] turned out to be 200 nM. For the same molecule, the Ki in experiment [3] amounted to 24 nM.
Take `CC(c1ccccc1)C1(NC(=O)N[C@H](C(=O)N2C[C@H]3[C@@H]([C@H]2C(=O)NC(CC2CC2)C(=O)C(N)=O)C3(C)C)C(C)(C)C)CCCCC1` (stereo partly drawn): the Ratio in experiment [1] is 2600. Also, the EC90 in experiment [2] stood at 400 nM. Also, the Ki in experiment [3] turned out to be 11 nM.
For `CC(C)(C)[C@H](NC(=O)NC1(Cc2cccc(O)c2)CCCCC1)C(=O)N1C[C@H]2[C@@H]([C@H]1C(=O)NC(CC1CC1)C(=O)C(N)=O)C2(C)C` (stereo partly drawn), the EC90 in experiment [2] is 70 nM. The Ki in experiment [3] came to 9 nM.
On to `CC(C)(C)[C@H](NC(=O)NC1(Cc2cccc3ccccc23)CCCCC1)C(=O)N1C[C@H]2[C@@H]([C@H]1C(=O)NC(CC1CC1)C(=O)C(N)=O)C2(C)C` (stereo partly drawn), for which, in experiment [1], the Ratio was 470. Further, the EC90 in experiment [2] is 400 nM. For the same molecule, in experiment [3], the Ki came to 44 nM.
As to `CC(C)(C)[C@H](NC(=O)NC1(CO)CCCC1)C(=O)N1C[C@H]2[C@@H]([C@H]1C(=O)NC(CC1CC1)C(=O)C(N)=O)C2(C)C` (stereo partly drawn), the EC90 in experiment [2] is > 1000 nM. In experiment [3], the Ki came to 15 nM.
Consider `CC(C)(C)[C@H](NC(=O)NC1(CS(=O)(=O)c2ccccc2)CCCCC1)C(=O)N1C[C@H]2[C@@H]([C@H]1C(=O)NC(CC1CCC1)C(=O)C(N)=O)C2(C)C` (stereo partly drawn), for which the Ratio in experiment [1] is 1100. Also, the EC90 in experiment [2] is 200 nM. The Ki in experiment [3] came out at 9 nM.
`CC(C)(C)[C@H](NC(=O)NC1(Cc2ccco2)CCCCC1)C(=O)N1C[C@H]2[C@@H]([C@H]1C(=O)NC(CC1CC1)C(=O)C(N)=O)C2(C)C` (stereo partly drawn): the EC90 in experiment [2] came to 100 nM. Moreover, in experiment [3], the inhibitory constant (Ki) came to 11 nM.
On to `CC(C)(C)[C@H](NC(=O)NC1(Cc2ccc3ccccc3c2)CCCCC1)C(=O)N1C[C@H]2[C@@H]([C@H]1C(=O)NC(CC1CC1)C(=O)C(N)=O)C2(C)C` (stereo partly drawn), for which the Ki in experiment [3] was 300 nM.
Regarding `CC1(NC(=O)N[C@H](C(=O)N2C[C@H]3[C@@H]([C@H]2C(=O)NC(CC2CC2)C(=O)C(N)=O)C3(C)C)C(C)(C)C)CCCCC1` (stereo partly drawn), the EC90 in experiment [2] was found to be 250 nM. Also, the Ki in experiment [3] worked out at 16 nM.
On to `CC(C)(C)[C@H](NC(=O)NC1(C(O)c2ccccc2)CCCCC1)C(=O)N1C[C@H]2[C@@H]([C@H]1C(=O)NC(CC1CC1)C(=O)C(N)=O)C2(C)C` (stereo partly drawn), for which the Ratio in experiment [1] worked out at 1170. In experiment [2], the EC90 worked out at 400 nM. Moreover, the Ki in experiment [3] is 11 nM.
For the molecule `CC(C)(C)[C@H](NC(=O)NC1(Cc2ccsc2)CCCCC1)C(=O)N1C[C@H]2[C@@H]([C@H]1C(=O)NC(CC1CC1)C(=O)C(N)=O)C2(C)C` (stereo partly drawn), the EC90 in experiment [2] turned out to be 100 nM. In addition, the Ki in experiment [3] is 10 nM.
Consider `CC(C)(C)[C@H](NC(=O)NC1(CS(=O)(=O)c2ccccc2)CCCCC1)C(=O)N1C[C@H]2[C@@H]([C@H]1C(=O)NC(CC1CC1)C(=O)C(N)=O)C2(C)C` (stereo partly drawn), for which the EC90 in experiment [2] turned out to be 100 nM. In experiment [3], the Ki amounted to 3 nM.
Regarding `CC(C)(C)[C@H](NC(=O)NC1(Cc2ccccn2)CCCCC1)C(=O)N1C[C@H]2[C@@H]([C@H]1C(=O)NC(CC1CC1)C(=O)C(N)=O)C2(C)C` (stereo partly drawn), the EC90 in experiment [2] stood at 180 nM. For the same molecule, the Ki in experiment [3] amounted to 7 nM.
For the molecule `CC(C)(C)[C@H](NC(=O)NC1(Cc2ccccc2)CCCC1)C(=O)N1C[C@H]2[C@@H]([C@H]1C(=O)NC(CC1CC1)C(=O)C(N)=O)C2(C)C` (stereo partly drawn), the Ratio in experiment [1] stood at 130. For the same molecule, the EC90 in experiment [2] came to 300 nM. Besides, the Ki in experiment [3] came out at 24 nM.
For `CC(C)(C)[C@H](NC(=O)NC1(CS(=O)(=O)Cc2ccco2)CCCCC1)C(=O)N1C[C@H]2[C@@H]([C@H]1C(=O)NC(CC1CC1)C(=O)C(N)=O)C2(C)C` (stereo partly drawn), the Ratio in experiment [1] was 200. In experiment [2], the EC90 amounted to 500 nM. Besides, in experiment [3], the Ki turned out to be 4 nM.
As for `CC(C)(C)[C@H](NC(=O)NC1(Cc2cccs2)CCCCC1)C(=O)N1C[C@H]2[C@@H]([C@H]1C(=O)NC(CC1CC1)C(=O)C(N)=O)C2(C)C` (stereo partly drawn), the Ratio in experiment [1] was determined as 470. Besides, the EC90 in experiment [2] turned out to be 200 nM. Further, the Ki in experiment [3] was 9 nM.
Taken in the same sequence, the figures for `CC(C)(C)[C@H](NC(=O)NC1(Cc2ccccc2)CCCCCC1)C(=O)N1C[C@H]2[C@@H]([C@H]1C(=O)NC(CC1CC1)C(=O)C(N)=O)C2(C)C` (stereo partly drawn) were 73, 700 nM and 78 nM.
For `CC1(NC(=O)N[C@H](C(=O)N2C[C@H]3[C@@H]([C@H]2C(=O)NC(CC2CC2)C(=O)C(N)=O)C3(C)C)C(C)(C)C)CCCC1` (stereo partly drawn), the EC90 in experiment [2] turned out to be 200 nM. Also, the Ki in experiment [3] turned out to be 10 nM.
With `CC(C)(C)[C@H](NC(=O)NC1(CS(=O)(=O)C(C)(C)C)CCCCC1)C(=O)N1C[C@H]2[C@@H]([C@H]1C(=O)NC(CC1CC1)C(=O)C(N)=O)C2(C)C` (stereo partly drawn), in experiment [2], the EC90 is 100 nM. For the same molecule, the Ki in experiment [3] stood at 12 nM.
Consider `C=CCNC(=O)C(=O)C(CCC)NC(=O)[C@@H]1[C@@H]2[C@H](CN1C(=O)[C@@H](NC(=O)NC(C)(C)C)C1CCCCC1)C2(C)C` (stereo partly drawn), for which the Ki in experiment [3] came to 280 nM.
